Test results reported in ChEMBL document CHEMBL1149101, “New antibacterial agents derived from the DNA gyrase inhibitor cyclothialidine” (J Med Chem, 2004).
In brackets after ≈: the same amount, converted by molar mass.

Key:
[1] = Range for minimum inhibitory concentration against Staphylococcus aureus; 0.06->64; assay type: functional
Staphylococcus aureus [2] = assay: Minimum inhibitory concentration against Staphylococcus aureus; assay type: functional
[3] = Range for minimum inhibitory concentration against Staphylococcus aureus; 0.5->[…]; assay type: functional
[4] = molecular target: T1, DNA gyrase (Escherichia coli) (UniProt P0AES6+P0AES4)
Staphylococcus aureus [5] = assay: Minimum inhibitory concentration against Staphylococcus aureus Smith; assay type: functional
In short: (§1)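 NCCLS agar dilution on Mueller–Hinton agar, compound incorporated into melted medium at 50 °C. Inoculum about 10⁴ CFU/spot from diluted overnight cultures, multipoint-applied.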

[6] = system: Stenotrophomonas maltophilia; assay: Minimum inhibitory concentration against Xanthomonas maltophilia AC739; assay type: functional; in short: as §1
Enterococcus faecalis [7] = assay: Minimum inhibitory concentration against Enterococcus faecalis 6; assay type: functional; in short: as §1
[8] = system: Staphylococcus epidermidis; assay: Minimum inhibitory concentration against Staphylococcus epidermidis 16/2; assay type: functional; in short: as §1
Neisseria meningitidis = assay: Minimum inhibitory concentration against Neisseria meningitides 69480; assay type: functional
In short: (§2)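 Agar dilution per NCCLS in BB2 agar + 1% Isovitalex + 7.5% sheep blood + menadione, compound added to melted medium at 50 °C. About 10⁴ CFU/spot from diluted overnight cultures, multipoint-inoculated.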

[9] = molecular target: T1, DNA gyrase (Escherichia coli); assay: Maximum noneffective concentration against Escherichia coli DNA gyrase; assay type: protein-complex assay
In short: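 Gyrase A2B2 complex reconstituted from equimolar subunits (25 °C, 0.5 h). Relaxed pUC18 DNA incubated with enzyme at 37 °C for 0.5 h, compound 0.001–100 μg/mL. Products resolved on 0.8% agarose gel. MNEC, read visually, is the highest concentration still allowing complete plasmid supercoiling.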

Staphylococcus aureus [10] = assay: Minimum inhibitory concentration against Staphylococcus aureus ATCC 25923; assay type: functional; in short: as §1
Staphylococcus aureus [11] = assay: Minimum inhibitory concentration against Staphylococcus aureus 887; assay type: functional; in short: as §2
Escherichia coli = assay: Minimum inhibitory concentration against Escherichia coli 25922; assay type: functional; in short: as §1
Micrococcus luteus = assay: Minimum inhibitory concentration against Micrococcus luteus ATCC 8340; assay type: functional; in short: as §2
[12] = Range for minimum inhibitory concentration against Enterococcus faecalis; 1-4; assay type: functional
Enterococcus faecalis [13] = assay: Minimum inhibitory concentration against Enterococcus faecalis; assay type: functional
In short: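 Agar dilution per NCCLS on Mueller–Hinton agar, strain E. faecalis 6 (listed as S. faecalis 6). Compound incorporated into melted medium at 50 °C just before pouring plates. Inoculum about 10⁴ CFU/spot from diluted overnight culture, applied with multipoint inoculator.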

Staphylococcus aureus [14] = assay: In vivo effective dose was determined in septicaemic mice (Staphylococcus aureus Smith) when administration iv; assay type: functional
In short: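 Compound given iv as a gelatine microsuspension at 1 and 3 h post-challenge, 5 mice per group. ED50 (mg/kg) from day-4 survival by probit analysis.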

[15] = Minimum inhibitory concentration against Enterococcus faecalis
Mus musculus = species on record: Mus musculus; assay: Percentage of binding to the mice plasma protein was determined; assay type: functional
[16] = Range for minimum inhibitory concentration against Staphylococcus aureus; 0.5-2; assay type: functional
[17] = Range for minimum inhibitory concentration against Enterococcus faecium; 2-8; assay type: functional
Streptococcus pyogenes = assay: Minimum inhibitory concentration against Streptococcus pyogenes b15; conditions: Streptococcus pyogenes; read-out: MIC
[18] = Range for minimum inhibitory concentration against Enterococcus faecalis;4-8; assay type: functional
[19] = Range for minimum inhibitory concentration against Staphylococcus aureus 0.5->[…]; assay type: functional
HeLa = assay: Cytotoxicity in HeLa cells; assay type: cell-based
[20] = Range for minimum inhibitory concentration against Staphylococcus aureus; 4->64; assay type: functional
[21] = Staphylococcus aureus, read-out: MIC
[22] = Staphylococcus aureus, ATCC 25923, read-out: MIC

Structure (SMILES)	MIC50 (Staphylococcus aureus [2]) [µg/mL]	MIC90 (Staphylococcus aureus [2]) [µg/mL]	MIC (Staphylococcus aureus [5]; [21]) [µg/mL]	MIC [6] [µg/mL]	MIC (Enterococcus faecalis [7]) [µg/mL]	MIC [8] [µg/mL]	MIC (Staphylococcus aureus [10]; [22]) [µg/mL]	MIC (Escherichia coli) [µg/mL]	also measured
C[C@@H](O)[C@H]1C(=O)N2C(C(=O)O)=C(SCCNC=N)C[C@H]12 [IMIPENEM ANHYDROUS]	4 (≈ 13.4 µM)	16 (≈ 53.4 µM)	–	–	–	–	–	–	Range [1]: 64 µg/mL
CC[C@H]1OC(=O)[C@H](C)[C@@H](O[C@H]2C[C@@](C)(OC)[C@@H](O)[C@H](C)O2)[C@H](C)[C@@H](O[C@@H]2O[C@H](C)C[C@H](N(C)C)[C@H]2O)[C@](C)(O)C[C@@H](C)C(=O)[C@H](C)[C@@H](O)[C@]1(C)O [ERYTHROMYCIN]	> 16	> 16	–	–	–	–	–	–	Range [3]: 16 µg/mL
COC(=O)[C@@H]1CSCc2c(O)cc(OC)c(C)c2C(=O)OCCC(=O)N1	–	–	64 (≈ 167 µM)	> 64	> 64	8 (≈ 20.9 µM)	> 64	> 64	MNEC [4]: 0.25 µg/mL; MIC (Neisseria meningitidis): 32 µg/mL (≈ 83.5 µM); MNEC [9]: 0.5 µg/mL; MIC (Staphylococcus aureus [10]): 64 µg/mL (≈ 167 µM); MIC (Staphylococcus aureus [11]): > 64 µg/mL; MIC (Micrococcus luteus): 16 µg/mL (≈ 41.7 µM)
CN[C@H](CC(C)C)C(=O)N[C@H]1C(=O)N[C@@H](CC(N)=O)C(=O)N[C@H]2C(=O)N[C@H]3C(=O)N[C@H](C(=O)N[C@H](C(=O)O)c4cc(O)cc(O)c4-c4cc3ccc4O)[C@H](O)c3ccc(c(Cl)c3)Oc3cc2cc(c3O[C@@H]2O[C@H](CO)[C@@H](O)[C@H](O)[C@H]2O[C@H]2C[C@](C)(N)[C@H](O)[C@H](C)O2)Oc2ccc(cc2Cl)[C@H]1O [VANCOMYCIN]	1 (≈ 0.69 µM)	2 (≈ 1.38 µM)	–	> 64	–	–	–	> 64	Range [12]: 4 µg/mL; MIC50 (Enterococcus faecalis [13]): 2 µg/mL (≈ 1.38 µM); ED50 (Staphylococcus aureus [14]): 1.5 mg/kg; MIC90 [15]: 4 µg/mL (≈ 2.76 µM); Activity (Mus musculus): 25%; Range [16]: 2 µg/mL
CO[C@@H]1[C@@H](OC(N)=O)[C@@H](O)[C@H](Oc2ccc3c(O)c(NC(=O)c4ccc(O)c(CC=C(C)C)c4)c(=O)oc3c2C)OC1(C)C [NOVOBIOCIN]	–	–	0.12 (≈ 0.196 µM)	> 64	4 (≈ 6.53 µM)	0.25 (≈ 0.408 µM)	0.25 (≈ 0.408 µM)	> 64	MIC50 (Enterococcus faecalis [13]): 4 µg/mL (≈ 6.53 µM); MIC90 (Enterococcus faecalis [13]): 8 µg/mL (≈ 13.1 µM); Range [17]: 8 µg/mL; MIC (Streptococcus pyogenes): 1 µg/mL (≈ 1.63 µM); ED50 (Staphylococcus aureus [14]): 3 mg/kg; Range [18]: 8 µg/mL
CN(C)[C@@H]1C(O)=C(C(N)=O)C(=O)[C@@]2(O)C(O)=C3C(=O)c4c(O)cccc4[C@@](C)(O)[C@H]3C[C@@H]12 [TETRACYCLINE]	> 16	> 16	–	–	–	–	–	–	Range [19]: 16 µg/mL
COC(=O)[C@@H]1CSCc2c(O)cc(OC)c(C)c2C(=O)OCCCCC(=O)N1	–	–	2 (≈ 4.86 µM)	16 (≈ 38.9 µM)	4 (≈ 9.72 µM)	1 (≈ 2.43 µM)	4 (≈ 9.72 µM)	> 64	MNEC [4]: 0.05 µg/mL; MIC (Staphylococcus aureus [5]): 2 µg/mL (≈ 4.86 µM); MIC (Streptococcus pyogenes): 4 µg/mL (≈ 9.72 µM); MIC (Staphylococcus aureus [10]): 4 µg/mL (≈ 9.72 µM); IC50 (HeLa): > 50 µg/mL
COc1cccc(OC)c1C(=O)N[C@@H]1C(=O)N2[C@@H]1SC(C)(C)[C@@H]2C(=O)O [METHICILLIN]	32 (≈ 84.1 µM)	> 64	–	–	–	–	–	–	Range [20]: 64 µg/mL
